# Laboratory results from PMC8099784 (Redox Biology, 2021).
# Like-named read-outs stand apart in the source and are kept apart here. Peptide text beside a SMILES is read from it. * marks the point of attachment. Cbz = O=C(OCc1ccccc1)*; CH2F = FC*
# Columns and labels:
# HepG2 = test: MTT cell viability assay, HepG2 cells; assay type: cell-based, human; settings: for effect of caspase inhibitors on the effects of 23 on cell viability: HepG2, pretreated 2 h (Z-VAD-FMK 10 μM, Ac-DEVD-CHO 50 μM, Z-LEHD-FMK TFA 20 μM); for effect on 23-induced cell morphological changes and cell viability: HepG2, 10 μM pretreated 1 h
# In short: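 HepG2 at 5 × 10^3 cells/well, overnight, in RPMI 1640 with 10% FBS. Dose series for 24 h, or 2.5 μM for 24 h after pretreatment: MitoQ 1 μM for 1 h; Fer-1, DFO or Z-VAD-FMK 10 μM for 1 h; or Z-VAD-FMK 10 μM, Ac-DEVD-CHO 50 μM or Z-LEHD-FMK 20 μM for 2 h. MTT 4 h, DMSO, 570 nm. Morphology imaged by inverted microscopy.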
# A549 = test: MTT cell viability assay, A549 cells; assay type: cell-based; settings: Homo sapiens, A549, read-out: IC50 (μM) A549
# In short: (§1)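 Cells kept in RPMI 1640 with 10% FBS and penicillin/streptomycin at 37 °C, 5% CO2. Seeded at 5 × 10^3 cells/well overnight, exposed to a concentration series for the stated time. MTT (5 mg/mL) added for 4 h, crystals dissolved in DMSO, absorbance read at 570 nm. Normalized to DMSO vehicle; three independent runs; IC50 by curve fitting.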
# A2780 = test: MTT cell viability assay, A2780 cells; assay type: cell-based; settings: Homo sapiens, A2780, read-out: IC50 (μM) A2780
# In short: as §1
# Human Prdx I = molecular target: T1, Human Prdx I (Homo sapiens, UniProt Q06830); test: Peroxidase activity of recombinant Prdx I; assay type: biochemical; settings: Amplex Red probe, Fig. 4H
# T1 sequence (Q06830 1-199): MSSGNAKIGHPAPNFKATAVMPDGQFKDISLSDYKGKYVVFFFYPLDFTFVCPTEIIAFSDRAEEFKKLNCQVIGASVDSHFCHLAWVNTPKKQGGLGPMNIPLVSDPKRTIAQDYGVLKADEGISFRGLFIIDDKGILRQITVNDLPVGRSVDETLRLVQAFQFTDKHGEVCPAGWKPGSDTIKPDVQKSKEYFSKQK
# In short: (§2)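 Human Prdx I or II cloned in pET28a, expressed in E. coli BL21, purified. In 50 mM sodium phosphate pH 7.4, enzyme (30 μM solution) preincubated with compound 30 min at RT. H2O2 (10 μM solution) added for 10 min, then Amplex Red (50 μM solution) with HRP (1 U/mL solution) for 10 min. Fluorescence ex 535/em 595 nm; n = 3.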
# 7860 = test: MTT cell viability assay, 7860 cells; assay type: cell-based, human
# In short: as §1
# HBE = test: MTT cell viability assay, HBE normal lung cells; assay type: cell-based, human; settings: read-out: IC50 (μM) HBE
# In short: as §1
# Human Prdx II = molecular target: T2, Human Prdx II (Homo sapiens, UniProt P32119); test: Peroxidase activity of recombinant Prdx II; assay type: biochemical; settings: Amplex Red probe, Fig. 4I
# T2 sequence (P32119 1-198): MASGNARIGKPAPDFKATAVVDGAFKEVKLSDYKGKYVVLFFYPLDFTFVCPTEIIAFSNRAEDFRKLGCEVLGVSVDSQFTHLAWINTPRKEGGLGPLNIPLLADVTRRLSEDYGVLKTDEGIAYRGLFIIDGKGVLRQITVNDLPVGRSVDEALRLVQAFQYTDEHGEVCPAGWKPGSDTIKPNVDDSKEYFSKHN
# In short: as §2
# HepG2 cells [1] = test: C11-BODIPY lipid peroxidation assay, HepG2; assay type: cell-based, human; settings: HepG2, 10 μM pretreated 1 h, then 2.5 μM 23 for 24 h
# In short: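 HepG2, 1.6 × 10^5 cells/well. Treated at 1.25, 2.5 or 5 μM for 24 h, or 2.5 μM for 0–24 h; some wells pretreated 1 h with Fer-1, DFO or Z-VAD-FMK (each 10 μM). Trypsinized cells stained in PBS with 1.5 μM C11-BODIPY, 15 min, 37 °C; FL1 flow cytometry. Mean ± SD, n = 3.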
# HepG2 cells [2] = test: ROS detection by DCFH-DA, HepG2; assay type: cell-based, human; settings: then 2.5 μM 23 for 24 h
# In short: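 Cells seeded at 1.6 × 10^5 per well and exposed to treatment; HepG2 variants used MitoQ 1 μM for 1 h or a caspase-inhibitor pretreatment before 2.5 μM for 24 h. Trypsinized cells incubated 30 min in PBS with 10 μM DCFH-DA. Green fluorescence read on the FL1 flow-cytometry channel.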
# HepG2 cells [3] = test: Mitochondrial membrane potential; assay type: cell-based, human; settings: HepG2, 10 μM pretreated 2 h, then 2.5 μM 23 for 24 h
# In short: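 Cells seeded at 1.6 × 10^5 per well and exposed to treatment. Loaded with JC-1 for 1 h at 37 °C, washed twice in PBS, then held in serum-free medium. Red/green fluorescence ratio measured by flow cytometry.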
compound,measurement,setting,value
CC(=O)N[C@@H](CC(=O)O)C(=O)N[C@@H](CCC(=O)O)C(=O)N[C@H](C(=O)N[C@H](C=O)CC(=O)O)C(C)C [Ac-DEVD-CHO],effect of caspase inhibitors on the effects of 23 on cell viability,HepG2; then 2.5 μM 23 for 24 h,partially reversed
C=C1C(=O)[C@]23C[C@H]1C[C@H](OC(C)=O)[C@H]2[C@]1(C)[C@@H](OC(C)=O)C[C@H](O)C(C)(C)[C@H]1C(=O)[C@@H]3OC(C)=O [Adenanthin],IC50,A549,8.5 ± 1 µM
same,IC50,A2780,5.4 ± 0.9 µM
same,peroxidase activity of recombinant Prdx I,Human Prdx I,effectively inhibited
same,IC50,"7860; Homo sapiens, 786-0, read-out: IC50 (μM) 7860",5.5 ± 0.6 µM
same,IC50,"HBE; Homo sapiens, HBE",7.7 ± 1.1 µM
same,peroxidase activity of recombinant Prdx II,Human Prdx II,effectively inhibited
same,IC50,"HepG2; Homo sapiens, HepG2, read-out: IC50 (μM) HepG2",7.3 ± 0.8 µM
N.N.[Cl][Pt][Cl] [Cisplatin],IC50,"7860; read-out: IC50 (μM) 7860, cytotoxicity, MTT, mean ± SD",13.5 ± 1.3 µM
same,IC50,"HBE; cytotoxicity, MTT, normal lung cell line, mean ± SD",9.2 ± 1.4 µM
same,IC50,"HepG2; read-out: IC50 (μM) HepG2, cytotoxicity, MTT, mean ± SD",8.5 ± 0.4 µM
CC(=O)N(O)CCCCCNC(=O)CCC(=O)N(O)CCCCCNC(=O)CCC(=O)N(O)CCCCCN [DFO],effect on 23-induced lipid peroxidation,HepG2 cells [1],attenuated
same,effect on 23-induced cell morphological changes and cell viability,"HepG2; then 2.5 μM 23 for 24 h, MTT",markedly blocked
CCOC(=O)c1ccc(NC2CCCCC2)c(N)c1 [Fer-1],effect on 23-induced lipid peroxidation,HepG2 cells [1],attenuated
same,effect on 23-induced cell morphological changes and cell viability,"HepG2; then 2.5 μM 23 for 24 h, MTT",markedly blocked
COC1=C(OC)C(=O)C(CCCCCCCCCC[P+](c2ccccc2)(c2ccccc2)c2ccccc2)=C(C)C1=O [MitoQ],effect on 23-induced ROS accumulation,"HepG2 cells [2]; HepG2, pretreated 1 μM 1 h",reversed
same,effect on 23-induced cell viability inhibition,"HepG2; HepG2, pretreated 1 μM 1 h, then 2.5 μM 23 for 24 h, MTT",reversed
COC(=O)CC[C@H](NC(=O)[C@H](CC(C)C)NC(=O)OCc1ccccc1)C(=O)N[C@@H](Cc1cnc[nH]1)C(=O)N[C@@H](CC(=O)OC)C(=O)CF.O=C(O)C(F)(F)F [Z-LEHD-FMK TFA] (Cbz-LE(OMe)HD(OMe)-CH2F),effect of caspase inhibitors on the effects of 23 on cell viability,HepG2; then 2.5 μM 23 for 24 h,partially reversed
COC(=O)C[C@H](NC(=O)[C@H](C)NC(=O)[C@@H](NC(=O)OCc1ccccc1)C(C)C)C(=O)CF [Z-VAD-FMK] (Cbz-Val-Ala-Asp(OMe)-CH2F),effect on the changes in ROS caused by 23,"HepG2 cells [2]; HepG2, 10 μM pretreated 2 h",no effect
same,effect on the changes in MMP caused by 23,HepG2 cells [3],no effect
same,effect on 23-induced cell morphological changes and cell viability,"HepG2; then 2.5 μM 23 for 24 h, MTT",markedly blocked
same,effect of caspase inhibitors on the effects of 23 on cell viability,HepG2; then 2.5 μM 23 for 24 h,partially reversed
